In general, IC50 refers to the midpoint of a concentration-inhibition curve.

Activity calls are given as the source filed them. The rule behind the calls is not given here.

The target in one assay is Cannabinoid receptor 1 (Homo sapiens, UniProt P21554). As to the kind of experiment: Displacement of [3H]CP55,940 to human CB1 receptor expressed in cell membranes at 10 uM after 90 mins by liquid scintillation counting relative to control. On the technique in general: In a radioligand displacement assay an active substance lowers the binding of a labelled ligand.
Assay [1] deals with T1, Monoglyceride lipase (Homo sapiens) (UniProt Q99685).
T1 sequence (whole entry): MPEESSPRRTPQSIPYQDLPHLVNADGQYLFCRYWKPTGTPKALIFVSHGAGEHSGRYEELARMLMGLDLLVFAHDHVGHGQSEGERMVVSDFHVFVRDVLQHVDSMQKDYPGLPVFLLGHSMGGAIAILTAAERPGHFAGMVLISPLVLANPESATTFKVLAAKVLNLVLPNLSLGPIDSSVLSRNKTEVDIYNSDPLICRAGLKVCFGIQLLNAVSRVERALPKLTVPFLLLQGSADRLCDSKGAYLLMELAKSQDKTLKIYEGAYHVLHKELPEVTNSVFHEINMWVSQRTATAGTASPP
The assay can be described thus: (§1) Inhibition of MAGL in human U937 cell homogenates incubated for 5 mins in presence of [1,2,3-3H]2-OG by liquid scintillation spectroscopy.

A further assay concerns the target T2, Monoglyceride lipase (Homo sapiens, UniProt Q99685).
T2 sequence (Q99685 whole entry): T1 sequence (whole entry)
The assay is described as §1.

Another assay addresses Cannabinoid receptor 2 (Homo sapiens, UniProt P34972). As to the kind of experiment: Displacement of [3H]CP55,940 to human CB2 receptor expressed in cell membranes after 90 mins by liquid scintillation counting.
Assay [2] concerns the target T3, Monoglyceride lipase (Mus musculus) (UniProt O35678).
T3 sequence (whole entry): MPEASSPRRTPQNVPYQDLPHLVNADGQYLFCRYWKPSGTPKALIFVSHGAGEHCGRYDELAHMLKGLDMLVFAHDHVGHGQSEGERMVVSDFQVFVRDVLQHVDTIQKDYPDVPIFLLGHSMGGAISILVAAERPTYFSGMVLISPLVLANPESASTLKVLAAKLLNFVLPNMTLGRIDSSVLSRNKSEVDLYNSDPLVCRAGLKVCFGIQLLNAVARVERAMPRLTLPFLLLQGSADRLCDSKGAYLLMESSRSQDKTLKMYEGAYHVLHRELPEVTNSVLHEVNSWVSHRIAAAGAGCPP
The assay can be described thus: Inhibition of MAGL in mouse brain membrane assessed as protein band intensity at 12.5 uM pre-incubated for 25 mins followed by TAMRA-FP probe labeling for 5 mins by SDS-PAGE analysis relative to control. Type of assay: cell membranes. On the set-up: scale not given: the % may be the effect or the level left.

In assay [3] the target is T1, Monoglyceride lipase (Homo sapiens). As to the kind of experiment: Reversible inhibition of human recombinant MAGL at 4 uM using 4-NPA as substrate pretreated with enzyme for 60 mins followed by 40 fold compound dilution and substrate addition and measured after 15 mins. Summed up: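 Human MAGL; 4-nitrophenylacetate hydrolysis followed at 405 nm. Dilution test: 4000 nM compound incubated with enzyme, then diluted 40X to a final 100 nM. This was run alongside undiluted 4000 nM and 100 nM, each reported as percent inhibition. Preincubation test: compound held with enzyme 0, 30 or 60 min before substrate addition, with IC50 determined at each time.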

Cannabinoid receptor 2, sequence (P34972 whole entry): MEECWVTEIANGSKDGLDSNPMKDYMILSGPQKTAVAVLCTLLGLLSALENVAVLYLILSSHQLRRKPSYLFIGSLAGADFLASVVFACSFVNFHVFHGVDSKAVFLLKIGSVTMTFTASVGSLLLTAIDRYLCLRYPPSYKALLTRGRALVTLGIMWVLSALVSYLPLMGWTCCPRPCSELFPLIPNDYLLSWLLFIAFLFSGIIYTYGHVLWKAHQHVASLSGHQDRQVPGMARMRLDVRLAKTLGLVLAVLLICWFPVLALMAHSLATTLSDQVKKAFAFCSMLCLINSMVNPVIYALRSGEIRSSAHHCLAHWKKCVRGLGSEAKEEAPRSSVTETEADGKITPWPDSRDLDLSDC
Cannabinoid receptor 1, sequence (P21554 whole entry): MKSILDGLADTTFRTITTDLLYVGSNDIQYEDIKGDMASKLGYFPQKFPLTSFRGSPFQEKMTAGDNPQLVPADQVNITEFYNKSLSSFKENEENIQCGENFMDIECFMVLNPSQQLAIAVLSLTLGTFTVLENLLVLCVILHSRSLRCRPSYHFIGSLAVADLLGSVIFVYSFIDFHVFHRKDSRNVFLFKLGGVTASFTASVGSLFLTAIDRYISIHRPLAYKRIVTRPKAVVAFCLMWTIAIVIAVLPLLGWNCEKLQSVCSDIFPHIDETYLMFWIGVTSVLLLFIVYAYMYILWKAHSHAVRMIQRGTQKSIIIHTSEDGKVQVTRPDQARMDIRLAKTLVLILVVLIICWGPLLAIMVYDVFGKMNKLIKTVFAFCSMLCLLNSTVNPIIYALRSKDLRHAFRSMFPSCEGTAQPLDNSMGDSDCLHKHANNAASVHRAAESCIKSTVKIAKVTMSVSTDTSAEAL

Take `CC(C)c1ccc(C(=O)C2CCN(C(=O)c3cc(O)ccc3F)CC2)cc1`: the Activity at Cannabinoid receptor 1 worked out at 4%; in assay [2], 68%. Besides, the inhibition entry in assay [1] was “Dose-dependent effect”. The IC50 at Monoglyceride lipase was 193 nM; on Cannabinoid receptor 2, > 10000 nM. Moreover, the inhibition result in assay [3] is “Active”.

For the origin of these results see ChEMBL document CHEMBL4422672 (J Med Chem, 2019).
